Laboratory results published in ChEMBL document CHEMBL1250420, “Identification of chalcones as in vivo liver monofunctional phase II enzymes inducers” (Bioorg Med Chem, 2010).
The source made the active and inactive calls. No cut-off for these calls is given here.

Columns and labels:
[1] = tested on: MCF7; assay: Cytotoxicity against human MCF7 cells; format: functional, cell-based
[2] = tested on: TK-10; assay: Cytotoxicity against human TK10 cells; format: functional, cell-based
[3] = tested on: HT-29; assay: Cytotoxicity against human HT-29 cells; format: functional, cell-based
[4] = tested on: Rattus norvegicus; assay: Toxicity in Sprague-Dawley rat assessed as leucocyte level at 10 mg/kg/day, po; settings: in vivo
[5] = tested on: Rattus norvegicus; assay: Toxicity in Sprague-Dawley rat assessed as change in body weight at 10 mg/kg/day, po; settings: in vivo
[6] = tested on: Rattus norvegicus; assay: Toxicity in Sprague-Dawley rat assessed as haemoglobin level at 10 mg/kg/day, po (RVb = 15.1 +/- 4.1 g/L); settings: in vivo
[7] = tested on: Rattus norvegicus; assay: Toxicity in Sprague-Dawley rat assessed as glutamic-pyruvate level at 10 mg/kg/day, po (RVb = 22.8 +/-13.2 U/L); settings: in vivo
[8] = tested on: Rattus norvegicus; assay: Toxicity in Sprague-Dawley rat assessed as glutamic-oxalate transaminase level at 10 mg/kg/day, po (RVb = 71.4 +/- 7.8 U/L); settings: in vivo
[9] = tested on: Rattus norvegicus; assay: Induction of quinone reductase activity in rat liver at 15 mg/kg, po qd; format: functional
In short: (§1)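 Oral dosing for 15 days over 3 weeks, then liver QR read as loss of 600 nm absorbance of DCPIP (80 µM) with 0.2 mM NADH, 5 µM FAD, 25 mM Tris–HCl pH 7.4, 6% BSA, 0.01% Tween 20. Specific activity expressed as % change from basal-diet control, n = 5, means ± SE, Student's t-test.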

[10] = tested on: Rattus norvegicus; assay: Induction glutathione-S-transferase activity in rat liver at 15 mg/kg, po qd; format: functional
In short: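 Hepatic GST after oral dosing for 15 days over 3 weeks. Substrates 1 mM CDNB and 1 mM reduced glutathione in 100 mM phosphate buffer pH 6.5; CDNB–GSH conjugate followed at 340 nm. Specific activity given as % change from basal-diet control, n = 5, means ± SE, Student's t-test.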

[11] = tested on: Rattus norvegicus; assay: Induction glutathione-CYP1A1 in rat liver at 15 mg/kg, po qd by EROD assay; format: functional
In short: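 Rat liver CYP1A1 read as EROD activity: fluorescence increase from resorufin released from 7-ethoxyresorufin, in 100 mM phosphate buffer pH 7.6 with 250 µM NADPH. Oral dosing for 15 days over 3 weeks; change in specific activity expressed as % of basal-diet control, n = 5, means ± SE, Student's t-test.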

[12] = Mutagenic activity in Salmonella typhimurium TA98 assessed as […] increase in number of revertants at 3 ug/plate after 48 hrs by Ames test; format: toxicity; settings: salmonella enterica subsp. enterica serovar typhimurium
In short: (§2)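 TA98 pre-incubation Ames test without listed S9: 50 µL test solution, 500 µL 0.1 M phosphate pH 7.4 and 100 µL bacteria (2 × 10^9/mL), 60 min. Top agar with trace histidine/biotin, then 48 h at 37 °C and revertant count. Doses fall by thirds from the minimum toxic dose; DMSO and 4-NPD (20 µg/plate) controls; two independent experiments, means ± SD.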

[13] = Mutagenic activity in Salmonella typhimurium TA98 assessed as […] increase in number of revertants at 8 ug/plate after 48 hrs by Ames test; format: toxicity; settings: salmonella enterica subsp. enterica serovar typhimurium; in short: as §2
[14] = Mutagenic activity in Salmonella typhimurium TA98 assessed as […] increase in number of revertants at 25 ug/plate after 48 hrs by Ames test; format: toxicity; settings: salmonella enterica subsp. enterica serovar typhimurium; in short: as §2
[15] = Mutagenic activity in Salmonella typhimurium TA98 assessed as […] increase in number of revertants at 75 ug/plate after 48 hrs by Ames test; format: toxicity; settings: salmonella enterica subsp. enterica serovar typhimurium; in short: as §2
[16] = Mutagenic activity in Salmonella typhimurium TA98 assessed as […] increase in number of revertants at 225 ug/plate after 48 hrs by Ames test; format: toxicity; settings: salmonella enterica subsp. enterica serovar typhimurium; in short: as §2
[17] = tested on: Rattus norvegicus; assay: Induction of quinone reductase activity in rat liver at 22.5 mg/kg, po qd; format: functional; in short: as §1
[18] = tested on: Rattus norvegicus; assay: Induction glutathione-CYP1A1 in rat liver at 15 mg/kg, po qd by EROD assay
[19] = tested on: Rattus norvegicus; assay: Induction glutathione-S-transferase activity in rat liver at 15 mg/kg, po qd
[20] = target: T1, Quinone oxidoreductase (Homo sapiens) (UniProt Q08257); assay: Induction of quinone reductase activity in human MCF7 cells; format: cell-based
T1 sequence (whole entry): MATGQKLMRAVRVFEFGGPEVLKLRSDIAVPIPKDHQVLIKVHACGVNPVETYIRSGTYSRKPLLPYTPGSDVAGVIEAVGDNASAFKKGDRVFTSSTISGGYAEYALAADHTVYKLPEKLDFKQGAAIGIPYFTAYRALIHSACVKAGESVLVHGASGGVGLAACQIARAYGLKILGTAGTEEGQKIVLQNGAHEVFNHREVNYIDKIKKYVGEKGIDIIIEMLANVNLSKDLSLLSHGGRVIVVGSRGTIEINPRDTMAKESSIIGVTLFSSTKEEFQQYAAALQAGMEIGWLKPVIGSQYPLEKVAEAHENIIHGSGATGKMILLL
In short: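 QR induction in MCF-7 tumour cells at 40 µM, a level chosen from a flavone dose–response; result given as ratio of QR specific activity, treated/control.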

[21] = tested on: Liver microsomes; assay: Metabolic stability in rat liver microsome; format: ADME
In short: (§3)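 Female Wistar rat liver microsomes (100,000 × g pellet) at 1 mg/mL protein with 400 µM flavonoid (DMSO <1%). Incubated 0.5 h at 37 °C, with or without an NADPH-generating system (MgCl2, NADP+, glucose 6-phosphate, G6PDH) in 0.1 M phosphate pH 7.4, 1.5 mM EDTA. Heat-inactivated control included; triplicate; read by UV spectra and chromatography.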

[22] = tested on: Liver microsomes; assay: Metabolic stability in rat liver microsome in presence of NADPH; format: ADME; in short: as §3
[23] = tested on: Rattus norvegicus; assay: Toxicity in Sprague-Dawley rat assessed as change in body weight at 250 mg/kg, po; format: organism-based; design: dose 250 mg/kg, route oral; settings: in vivo
In short: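 Healthy female Sprague–Dawley rats (about 200 g, 5–7 per group) given a single oral dose by intragastric syringe, suspended in saline/Tween 80 (4:1); vehicle-treated controls included. Daily weighing and observation for 3 days, then sacrifice with clinical biochemistry, haematology and organ histology.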

[24] = dose 15.0 mg/kg, in the assay text read “at 15.0 mg/kg” for “at 22.5 mg/kg”

Structure (SMILES)	Activity [1]	Activity [2]	Activity [3]	Activity [4] [µL⁻¹]	Activity [5]	Activity [6] [g/L]	Activity [9] [%]	Activity [10] [%]	Activity [11] [%]	Activity [17, 24] [%]	also measured
O=c1cc(-c2ccccc2Br)oc2ccccc12	Active	inactive	inactive	4500	Non-toxic	9.6					Activity [7]: 45.4 U/L; Activity [8]: 52.9 U/L
O=c1cc(-c2ccccc2)oc2ccccc12 [FLAVONE]	inactive	inactive	inactive				-30				
CN(C)c1ccc(/C=C/C(=O)c2ccccc2O)cc1	inactive	inactive	inactive	5500	Non-toxic	11.5					
O=C(/C=C/c1cccs1)c1ccccc1O							10	10	20		Activity [12]: 15; Activity [13]: 16; Activity [14]: 19; Activity [15]: 13; Activity [16]: 14
O=C(/C=C/c1ccc(Cl)cc1)c1ccccc1O	inactive	Active	Active							20	Activity [18]: -10%; Activity [19]: -20%
CSc1ccc(/C=C/C(=O)c2ccccc2)cc1	inactive	Active	inactive				20	30	750		
O=C(/C=C/c1ccc(Br)cc1)c1ccccc1O	inactive	inactive	inactive	7700	Non-toxic	8.4				128	Activity [20]: Active; Stability [21]: Stable; Stability [22]: Stable; Activity [18]: -80%; Activity [19]: -30%; Activity [7]: 26 U/L; Activity [8]: 61.7 U/L
O=C1CC(c2ccccc2Br)Oc2ccccc21 (centres undefined)	Active	inactive	inactive				10	10	30		
O=c1cc(-c2ccc(Br)cc2)oc2ccccc12	inactive	inactive	inactive		Non-toxic		30				
COc1ccc(/C=C/C(=O)c2ccccc2O)cc1	Active	Active	inactive	7300		12.3				60	Activity [23]: Non-toxic; Activity [18]: -40%; Activity [19]: -10%; Activity [7]: 13.2 U/L; Activity [8]: 52.2 U/L
O=C(/C=C/c1ccccn1)c1ccccc1O	Active	Active	Active							13	Activity [20]: Active; Activity [12]: 13; Activity [13]: 17; Activity [14]: 16; Activity [15]: 17; Activity [16]: 18; Activity [18]: 10%; Activity [19]: 20%
Nc1ccc(/C=C/C(=O)c2ccccc2O)cc1	inactive	inactive	inactive							0	
COc1ccc(C2CC(=O)c3ccccc3O2)cc1 (centres undefined)	Active	Active	inactive	8600	Non-toxic	11.3					
COc1ccc(/C=C/C(=O)c2ccccc2)cc1 [4-METHOXY CHALCONE]	inactive	Active	Active				10	-10	-30		
O=C(/C=C/c1ccc2c(c1)OCO2)c1ccccc1O	inactive	inactive	inactive							30	Activity [18]: -50%; Activity [19]: -20%
O=C(/C=C/c1ccccc1)c1ccccc1O [2'-HYDROXYCHALCONE]	Active	Active	Active	5200		11.3	10	30	-60		Activity ([17]; dose 22.5 mg/kg): 10%; Activity [20]: Active; Activity [12]: 13; Activity [13]: 16; Activity [14]: 17; Activity [15]: 20; Activity [16]: 14; Activity [23]: Non-toxic
COc1ccc(/C=C/C(=O)c2ccccc2O)cc1OC	Active	Active	inactive	9600	Non-toxic	9.3				-20	Activity [7]: 15 U/L; Activity [8]: 62.1 U/L
O=C(/C=C/c1ccc(Cl)cc1)c1ccccc1 [4-CHLORO CHALCONE]	inactive	Active	Active				10	-20	40		
